Screening results as filed in PubChem.
Hits are enriched below; roughly 2% of the tested compounds scored in any of these assays.
EBI2 block: EBI2 receptor antagonists, beta-arrestin recruitment, primary screen, cell-based, luminescence, 7a,25-OHC stimulation, uHTS; 7a,25-OHC stimulated; actives 0.81% (n = 360,000); G-protein coupled receptor 183 (Homo sapiens), P32249; AID 651636, 2012; inhibition, % at 5 µM; in the data active means inhibition above about 38%;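 further: enzyme fragment complementation signal reports receptor beta-arrestin coupling in cells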
Target sequence (P32249 whole entry, looked up, the tested form may be a part): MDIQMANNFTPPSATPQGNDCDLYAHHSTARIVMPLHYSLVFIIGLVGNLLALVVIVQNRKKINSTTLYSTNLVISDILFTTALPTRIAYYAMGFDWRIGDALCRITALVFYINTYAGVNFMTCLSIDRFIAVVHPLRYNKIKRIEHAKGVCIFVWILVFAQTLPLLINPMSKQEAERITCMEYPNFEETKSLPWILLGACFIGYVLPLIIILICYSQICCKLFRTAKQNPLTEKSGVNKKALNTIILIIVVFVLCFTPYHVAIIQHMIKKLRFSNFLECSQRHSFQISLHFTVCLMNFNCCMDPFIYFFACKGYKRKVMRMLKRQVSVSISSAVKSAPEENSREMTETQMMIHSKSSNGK
CXCR6 inh: CXCR6 receptor inhibitors, primary screen, cell-based, beta-arrestin, luminescence, CHO-K1 PathHunter, 1536-well | actives 0.36% (n = 360,000) | C-X-C chemokine receptor type 6 (Homo sapiens), O00574 | inhibition, % at 20 µM | AID 602244, 2012; in the data active means inhibition above about 34%, passing the limit was not always enough;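 further: antagonist mode with CXCL16 agonist at 10 nM final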
Target sequence (O00574 whole entry, looked up): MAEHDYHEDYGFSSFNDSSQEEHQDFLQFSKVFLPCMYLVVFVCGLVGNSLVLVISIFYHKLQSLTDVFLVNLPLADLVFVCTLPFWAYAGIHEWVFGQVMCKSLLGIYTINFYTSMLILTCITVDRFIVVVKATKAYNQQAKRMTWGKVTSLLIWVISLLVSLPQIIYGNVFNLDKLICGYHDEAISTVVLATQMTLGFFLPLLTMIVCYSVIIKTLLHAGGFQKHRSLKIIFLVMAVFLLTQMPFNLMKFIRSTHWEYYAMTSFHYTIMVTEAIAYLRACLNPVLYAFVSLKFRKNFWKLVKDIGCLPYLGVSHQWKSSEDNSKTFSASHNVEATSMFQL
APJ ag: agonists of human apelin receptor APJ, primary screen, CHO-K1 cells, PathHunter beta-arrestin, luminescence; P35414; 0% DMSO wells, 100% apelin; activation, % at 20 µM; actives 0.11% (n = 330,000); AID 2520, 2010;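 active means activation more than six SD over the plate average, tested at 20 µM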
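Test system: CHO-K1 APJ beta-arrestin complementation cell line. Amount: cell density 1000 per well. Controls: DMSO negative, 10 nM Apelin-13 positive. Signal: luminescent beta-gal fragment complementation, chemiluminescent substrate. Read-out basis: agonist-driven arrestin binding to APJ. Timing: compound stimulation 90 min at 25 °C, detection 60 min.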
CCR6 antagonist: CCR6 receptor antagonists, primary screen, cell-based, CHO-K1, luminescence, beta-arrestin, uHTS; C-C chemokine receptor type 6 (Homo sapiens), P51684; CHO-K1 CCR6 PathHunter beta-arrestin, CCL20-stimulated; inhibition, % at 20 µM; actives 0.49% (n = 340,000); AID 493098, 2011;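 active means compounds whose inhibition of the agonist-driven luminescence signal at 20 µM reaches about 50%, limit read from the data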;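 further: cells stimulated with CCL20 at 14 nM final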
FXN GAA850 act: FXN promoter activators, primary screen, cell-based, luciferase luminescence, HEK293 lucGAA850. HEK293 lucGAA850 FXN promoter luciferase reporter, 24 h; percent of 10 µM SAHA response. activation, % at 6 µM. actives 0.56% (n = 360,000);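 active means activation above the average of all compounds screened plus 3 SD, cutoff fixed separately per campaign, cut at about 7.5% in these data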
APJ antag: antagonists of human apelin receptor APJ, primary screen, CHO-K1 cells, beta-arrestin complementation, luminescence. actives 0.32% (n = 330,000). inhibition, % at 20 µM. P35414;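 active means inhibition above about 40% at 20 µM, limit read from the data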;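 further: cells challenged with 10 nM apelin-13 agonist together with compound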
GAA30 FXN cntr: GAA30 FXN promoter activators, confirmation, counter-screen for GAA850 frataxin promoter activator project, cell-based, luminescence, HEK293, lucGAA30, triplicate. shares compounds with FXN GAA850 act. activation, % at 6 µM. actives 66% (n = 1,900). HEK293 lucGAA30 FXN promoter luciferase, 24 h; DMSO = 0%, 5 µM ipriflavone = 100%;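 active means mean activation above the mean of solvent-only control wells plus 3 SD, cut at about 22% in these data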;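 further: counterscreen of GAA850 promoter hits where activity marks nonselective or luminescence artifacts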
FXN GAA850 conf: FXN GAA850 promoter activators in reporter cells, confirmation, cell-based, luminescence, HEK293 lucGAA850, triplicate | actives 86% (n = 1,900) | HEK293 lucGAA850 FXN promoter luciferase reporter, 24 h; 100% = activation by SAHA | shares compounds with FXN GAA850 act | activation, % at 6 µM;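 active means mean activation above a set limit taken from the primary screen, cut at about 8% in these data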
Of the large screens only hits and unclear results are named; the others gave an inactive call (follow-up assays come after a bar, where shown).

CC1(C(=O)NC(=S)NNC(=O)c2ccncc2)CCCCC1	none
CN1CCc2c(sc(/N=C/c3c[nH]c4ccccc34)c2C(N)=O)C1	none
COc1ccc(/C=C(/NC(=O)c2ccc(Br)o2)C(=O)Nc2cccc(C(=O)O)c2)cc1	none (no result: APJ ag, CCR6 antagonist, APJ antag)
CC[C@@]12C(=O)N(c3cccc(Br)c3)C(=O)N1[C@H](c1ccc(Br)cc1)[C@@H]1C(=O)N(C(C)(C)C)C(=O)[C@@H]12	FXN GAA850 act 10.6 | GAA30 FXN cntr 45.2 | FXN GAA850 conf 16.6
Cc1ccc(CNC(=O)c2oc3ccc(S(=O)(=O)N4CCOCC4)cc3c2C)cc1	none
CCOC(=O)c1cnc(SCc2ccccc2)nc1N	FXN GAA850 act 9.9 | GAA30 FXN cntr 117.3 | FXN GAA850 conf 39.2
CC(C)(C)N1C(=O)[C@H]2[C@@H](c3ccc(Br)cc3)N3C(=O)N(c4cccc(Cl)c4)C(=O)[C@@]3(Cc3ccccc3)[C@H]2C1=O	FXN GAA850 act 11.9 | GAA30 FXN cntr inactive | FXN GAA850 conf 14.1
O=C(OCc1ccc(Br)cc1F)c1cc2ccccc2oc1=O	none
Cc1nn2c(N)c(C#N)cnc2c1-c1ccccc1	FXN GAA850 act 9.0 | GAA30 FXN cntr 37.8 | FXN GAA850 conf 20.3
COc1ccccc1CCNC(=O)CNC(=O)c1ccc2ccccc2c1	none
COc1ccc(N2Cc3ccc(OC)c(OC)c3C2=O)cc1	FXN GAA850 act 8.5 | GAA30 FXN cntr 100.5 | FXN GAA850 conf 28.3
COc1ccc([C@@H]2[C@@H]3C(=O)N(C(C)(C)C)C(=O)[C@@H]3[C@]3(C)C(=O)N(c4cccc(Br)c4)C(=O)N23)cc1	FXN GAA850 act 11.2 | GAA30 FXN cntr inactive | FXN GAA850 conf inactive
CCN1C(=O)/C(=C2/C=Cc3ccccc3N2CC)SC1=S	none
Cc1ccc(C(c2nnnn2C2CCCCC2)N(C)C2CCCCC2)cc1 (centres undefined)	none
CC(C)[C@H](NC(=O)OC(C)(C)C)c1cc(C(=O)N[C@@H](C)c2ccccc2)c(N)s1	none (no result: CXCR6 inh, APJ ag, CCR6 antagonist, FXN GAA850 act, APJ antag)
C[C@H](NC(=O)c1ncn(Cc2ccccc2)c1C(=O)N[C@@H](C)c1ccccc1)c1ccccc1	none
COc1ccc(S(=O)(=O)NCc2ccc(C(=O)NCCCN3CC(C)CC(C)C3)cc2)cc1 (centres undefined)	none
CC(C)Cc1ccc(C(C)C(N)=NCCc2ccccc2)cc1 (centres undefined)	FXN GAA850 act 10.7 | GAA30 FXN cntr inactive | FXN GAA850 conf 36.0
CCNc1nc(N)nc(-c2cc(Cl)ccc2O)n1	FXN GAA850 act 16.6 | GAA30 FXN cntr 150.5 | FXN GAA850 conf 93.4
Cc1ccc(S(=O)(=O)NCCC(=O)N2CCN(c3cccc(Cl)c3)CC2)cc1C	FXN GAA850 act 11 | GAA30 FXN cntr inactive | FXN GAA850 conf inactive
CC(=O)NC(CCc1ccc(Cl)c(Cl)c1)c1cccc(O)c(=O)c1 (centres undefined)	none (no result: APJ ag, CCR6 antagonist, APJ antag)
COc1ccc(-c2nnc(SCC(=O)N3CCOCC3)o2)cc1	FXN GAA850 act 7.7 | GAA30 FXN cntr 101 | FXN GAA850 conf 30
COc1ccc(-c2ccc(=O)n(Cc3ccccc3)n2)cc1	none
COc1cc(C(=O)O[C@H]2CC(C)=CC[C@@]3(C)CC[C@@](O)(C(C)C)[C@H]23)ccc1O	FXN GAA850 act 16.2 | GAA30 FXN cntr 28.6 | FXN GAA850 conf 8.1
CC(C)Cc1nnc(NC(=O)c2cc3c(s2)CCC3)s1	FXN GAA850 act 8.2 | GAA30 FXN cntr 95 | FXN GAA850 conf 29
C/C(=N\NC(=O)C1COc2ccccc2O1)c1ccc(C)o1 (centres undefined)	none
NC(=O)C1=CC2C3C=CC2(O)C(=O)OC3O1 (centres undefined)	FXN GAA850 act 8.3 (no result: APJ ag, APJ antag) | GAA30 FXN cntr inactive | FXN GAA850 conf 16.1
Cc1nc(NC(=O)c2oc3ccccc3c2C)sc1C(=O)N(C)C	FXN GAA850 act 7.8 | GAA30 FXN cntr 112 | FXN GAA850 conf 36
CCc1ccc(C(=O)NCC2(c3ccccc3)CCOCC2)o1	FXN GAA850 act 7.8 (no result: APJ ag, APJ antag) | GAA30 FXN cntr 95.3 | FXN GAA850 conf 24.8
CCCn1c(N)c(N(CCOC)C(=O)CSc2c(Cl)cccc2Cl)c(=O)[nH]c1=O	none
CC(C)c1ccc(NC(=O)N2CCc3ccccc3C2)cc1	FXN GAA850 act 9.0 | GAA30 FXN cntr 113 | FXN GAA850 conf 32
COC(=O)CN1C(=O)C(C)=C(c2ccc(C)cc2)S1(=O)=O	FXN GAA850 act 13.5 | GAA30 FXN cntr 26.1 | FXN GAA850 conf 8.2
Cc1ccc([N+](=O)[O-])c(NC(=O)COC(=O)C2CC3CCCC(C2)C3=O)c1C (centres undefined)	none
Cc1ccc(NC(=O)Nc2ccc(Cl)cn2)cc1	FXN GAA850 act 8.2 (no result: APJ ag, APJ antag) | GAA30 FXN cntr 93.8 | FXN GAA850 conf 31.8
N#Cc1ccccc1Cn1c(=O)n(Cc2ccc(C(=O)NCc3ccco3)cc2)c(=O)c2sccc21	FXN GAA850 act 12 | GAA30 FXN cntr 22 | FXN GAA850 conf 7.8
O=C(NC1CCOc2ccccc21)c1ccc(Cl)nc1 (centres undefined)	none
C=CCN(Cc1ccc(OC)c(OC)c1)C(=O)c1cc2cc(F)ccc2[nH]1	FXN GAA850 act 13 | GAA30 FXN cntr 27 | FXN GAA850 conf 16
CCCCN(C=O)c1c(CC)nc2ccc(C(=O)NCCCn3ccnc3)cn12	none (no result: APJ ag, CCR6 antagonist, APJ antag)
CN1CCN(c2ccc(NC(=O)c3cc4ccccc4o3)cc2)CC1	FXN GAA850 act 7.7 | GAA30 FXN cntr 138 | FXN GAA850 conf 39
CCc1nc2ccc(C(=O)N(CC)CCN(C)C)cn2c1N(CC)C(=O)NCCc1ccccc1	none (no result: APJ ag, CCR6 antagonist, APJ antag)
CC(=O)Nc1ccc(NC(=O)c2ccc(OCc3c(C)noc3C)cc2)cc1	none
O=C(NCc1ccco1)c1ccc(Cn2c(=O)c3ccccc3n(Cc3cccc(F)c3)c2=O)cc1	FXN GAA850 act 8.0 | GAA30 FXN cntr inactive | FXN GAA850 conf inactive
Cc1ccnc(NC(=O)C2CC(=O)N(c3ccc4c(c3)OCCO4)C2)c1 (centres undefined)	none
Cc1ccsc1/C=N/Nc1ncnc2nc[nH]c12	FXN GAA850 act 13 | GAA30 FXN cntr 129 | FXN GAA850 conf 48
